Source: PubChem (several laboratories)
MEKK3 PB1 HTS: modulators (inhibitors or enhancers) of MEK5 binding to human MEKK3 PB1 domain; binding response (% of control), % at 10 µM; Q99759; bead-based flow cytometry, Alexa488-MEK5 binding to MEKK3; actives lie on both sides; 0 = blocked by unlabeled MEK5, 100 = vehicle; hit rate 1.4% among 290,000;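 active means binding response more than 3 SD above or below the average of its plate-row segment, actives on both sides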;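 further: Alexa488 bead fluorescence after subtracting the streptavidin-only scavenger bead signal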
Target sequence (Q99759 whole entry, looked up, the tested form may be a part): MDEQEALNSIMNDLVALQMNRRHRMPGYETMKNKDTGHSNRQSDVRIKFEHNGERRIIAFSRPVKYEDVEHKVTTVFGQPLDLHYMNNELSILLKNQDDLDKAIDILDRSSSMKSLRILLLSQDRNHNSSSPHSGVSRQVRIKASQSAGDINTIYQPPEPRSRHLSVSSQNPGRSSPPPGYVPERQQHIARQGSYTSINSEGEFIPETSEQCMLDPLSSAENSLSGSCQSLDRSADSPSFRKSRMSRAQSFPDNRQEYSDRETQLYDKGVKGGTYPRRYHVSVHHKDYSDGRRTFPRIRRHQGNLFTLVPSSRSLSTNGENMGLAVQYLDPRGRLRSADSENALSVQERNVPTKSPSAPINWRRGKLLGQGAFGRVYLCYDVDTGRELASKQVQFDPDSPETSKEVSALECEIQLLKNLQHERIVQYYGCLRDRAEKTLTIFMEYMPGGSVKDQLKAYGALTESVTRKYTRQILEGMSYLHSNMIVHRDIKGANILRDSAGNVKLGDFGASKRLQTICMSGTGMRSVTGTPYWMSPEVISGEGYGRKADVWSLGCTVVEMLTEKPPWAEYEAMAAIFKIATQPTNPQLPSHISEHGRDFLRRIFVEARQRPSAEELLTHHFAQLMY
ABCG2 block: blocks JC-1 efflux by human ABCG2 transporter | Q9UNQ0 | IgMXP3 cells, flow cytometry | inhibition, % at 6.6 µM | hit rate 0.1% among 190,000 | AID 1325;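 active means inhibition above 80%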;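 further: 0% = DMSO and 100% = nicardipine control wells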
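Incubation: cells with compound and JC-1, 10 min at 25 °C, rotating, no wash / Test system: IgMXP3 (ABCG2) plus far-red-tagged CCRF-Adr (ABCB1) cells / Compound dosing: one concentration, 6.6 µM final / Also added: JC-1 fluorescent substrate / Evaluation: efflux inhibition in percent versus controls / Detection: flow cytometry, 530 nm JC-1 signal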
MEKK2 mut-MEK5: signal of MEK5 binding to mutant human MEKK2 PB1 domain | bead flow cytometry, Alexa488-MEK5 binding to MEKK2 mutant | percent response, % at 10 µM | hit rate 0.35% among 290,000; in the data active means percent response above about 24%, passing the limit was not always enough
WT yeast gro inh: growth inhibition of WT yeast, mitochondrial fusion screen; mitochondrial fusion phenotypic screen, WT strain; inhibition, % at 10 µM; hit rate 2.1% among 190,000; AID 1362; in the data active means inhibition above about 58%; tested in S. cerevisiae
ABCB1 block: inhibitors of human ABCB1 transporter, ABCG2 counter-screen; inhibition, % at 6.6 µM; AID 1326; hit rate 0.067% among 190,000; CCRF-Adr cells, JC-1 efflux, flow cytometry; in the data active means inhibition above about 40%;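 further: 0% = vehicle and 100% = reference inhibitor; higher value means more JC-1 retained so stronger ABCB1 efflux block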
MEKK2wt PB1 HTS: raises or lowers MEK5 binding to wildtype human MEKK2 PB1 domain. bead flow cytometry, Alexa488-MEK5 binding to MEKK2 WT; actives lie on both sides. AID 1531. hit rate 1.1% among 290,000. binding response (% of control), % at 10 µM; in the data active means binding response below about 67% or above about 130%
MEKK2wt confirm: raises or lowers MEK5 binding to wildtype human MEKK2, retest; hit rate 2.4% among 5,900; AID 1892; bead flow cytometry, Alexa488-MEK5 binding to MEKK2 WT; actives lie on both sides; shares compounds with MEKK3 PB1 HTS; binding response (% of control), % at 10 µM; in the data active means binding response below about 16% or above about 210%; inactive means in between
MEKK2mut-MEK5: signal of MEK5 binding to mutant human MEKK2, retest | percent response, % at 10 µM | shares compounds with MEKK3 PB1 HTS | bead flow cytometry, Alexa488-MEK5 binding to MEKK2 mutant | AID 1893 | hit rate 2% among 5,900; in the data active means percent response mostly above about 71%, no sharp cut-off; inactive means mostly below about 38%;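 further: higher means compound restores mutant binding toward wildtype level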
MEKK3-MEK5 inh: MEKK3-MEK5 PB1 inhibition, single concentration confirmation. AID 1894. bead flow cytometry, Alexa488-MEK5 binding to MEKK3; active compounds read low. hit rate 1.8% among 5,900. shares compounds with MEKK3 PB1 HTS. binding response (% of control), % at 10 µM;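 active means binding response below 72% of control, or above a set upper limit, though filed actives all read lower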;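 further: 100% = DMSO only wells and 0% = binding blocked by excess unlabeled MEK5; lower values mean stronger disruption of MEK5 binding to MEKK3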
Active calls of the source: *; . = no result given; [ ] = another dose, or the depositor's remark. The list is not random: actives were taken first. Their share in the collection is about 3.5%.

SMILES | MEKK3 PB1 HTS | ABCG2 block | MEKK2 mut-MEK5 | WT yeast gro inh | ABCB1 block | MEKK2wt PB1 HTS | MEKK2wt confirm | MEKK2mut-MEK5 | MEKK3-MEK5 inh
COc1ccc(C(=O)CCN2CCN(c3ccccc3OC)CC2)cc1 | 97.0 | 0.7 | -3.0 | -20.4 | 0.3 | 103.0 | . | . | .
O=S(=O)(Nc1cccc(-n2cnnn2)c1)c1cc(Br)ccc1Br | 100.0 | . | 0.0 | . | . | 99.0 | . | . | .
Cn1c(CCN2CCN(c3ccccn3)CC2)nc2cc(NC(=O)COc3ccccc3)ccc21 | 100.0 | . | -1.0 | . | . | 101.0 | . | . | .
CC(=O)Nc1ccc2nc(-c3ccc(Br)o3)[nH]c2c1 | 66.0*[inhibitor] | 4.3 | -3.0 | 1.9 | 0.1 | 63.0*[inhibitor] | 104.0 | 9.0 | 104.0
CCCCCCCCCCCCCCCC[n+]1cccc(C(=O)N(CC)CC)c1 | 76.0 | 1.1 | 9.0 | 98.4 | 0.7 | 126.0 | . | . | .
C=CCNC(=O)COC(=O)c1cccnc1Nc1ccccc1F | 76.0 | 3.1 | -11.0 | -11.4 | 0.2 | 75.0 | . | . | .
CCCNC(=O)Cn1nc([N+](=O)[O-])c([N+](=O)[O-])c1C | 60.0*[inhibitor] | 0.8 | -3.0 | -14.7 | 0.3 | 58.0*[inhibitor] | 102.0 | 0.0 | 103.0
O=C(CSc1nc2c(c(=O)n1-c1ccc(F)cc1)SCC2)NCc1ccco1 | 124.0* | 27.6 | 4.0 | -4.3 | 2.0 | 120.0 | 103.0 | -1.0 | 100.0
Cc1c(C(=O)NNS(=O)(=O)c2ccccc2)sc(=S)n1C | 139.0* | 11.7 | 0.0 | -4.8 | 0.1 | 113.0 | 97.0 | -5.0 | 102.0
CCCn1c(=O)n(C)c(=O)c2c(SCC(=O)NCC(c3ccccc3)N(C)C)nc(CC(C)C)nc21 (stereo not drawn) | 97.0 | . | 1.0 | . | . | 103.0 | . | . | .
Cc1cc(NC(=O)c2cc(Cl)ccc2Cl)no1 | 106.0 | 0.7 | 5.0 | -14.9 | 0.2 | 106.0 | . | . | .
NS(=O)(=O)c1ccc(CNC(=O)CNC(=O)c2ccc(Br)o2)cc1 | 100.0 | . | -2.0 | . | . | 100.0 | . | . | .
Clc1ccc(CSc2ncn[nH]2)cc1 | . | 1.3 | . | -10.4 | 0.3 | . | . | . | .
O=C(OCc1ccccc1)/C(=C/c1ccc(Cl)cc1)NC(=O)c1ccccc1Cl | 109.0 | 0.2 | 24.0* | -5.1 | 0.2 | 111.0 | 102.0 | -5.0 | 103.0
CCC(C)N1C(=O)/C(=C/c2c(NCCCOC(C)C)nc3c(C)cccn3c2=O)SC1=S (stereo not drawn) | 32.0*[inhibitor] | 39.1 | 123.0* | 15.8 | 28.4 | . | 59.0 | -22.0 | 74.0
c1ccc(CN2CCN(CCCNc3ccc4nnc(-c5ccccc5)n4n3)CC2)cc1 | 114.0 | 9.3 | 24.0* | 10.5 | 1.2 | 132.0 | 161.0 | 38.0 | 111.0
COc1cc(/C=N/N2CCOCC2)ccc1OC(=O)c1ccco1 | 49.0*[inhibitor] | 14.6 | -17.0 | 5.9 | 0.6 | 52.0 | 95.0 | -7.0 | 98.0
COC(=O)CNC(=O)COc1ccccc1 | 104.0 | 2.1 | 8.0 | -6.7 | 0.3 | 108.0 | . | . | .
CCOc1ccc(NC(=O)CN2CCN(CC(=O)Nc3cc(OC)cc(OC)c3)CC2)cc1 | 113.0 | 2.2 | 25.0* | -4.0 | 0.5 | 115.0 | 105.0 | -3.0 | 104.0
COc1ccccc1CCc1nnc(CCC(=O)NC(C)Cc2cccnc2)o1 (stereo not drawn) | 47.0*[inhibitor] | 0.8 | -16.0 | -6.4 | 0.2 | 55.0 | 101.0 | 3.0 | 105.0
CN(C)S(=O)(=O)c1ccc(C(=O)NC(=O)CSc2ccccc2)cc1 | 131.0* | 7.1 | -1.0 | 0.8 | 0.3 | 102.0 | 100.0 | 1.0 | 105.0
Cc1ccc(S(=O)(=O)n2ccc3c(OCCOCCNCc4ccc(F)cc4)cccc32)cc1 | 109.0 | . | 54.0* | . | . | 225.0* | 191.0 | 60.0 | 94.0
CCC(C)c1ccc(NC(=S)NCCn2cc(Cl)cn2)cc1 (stereo not drawn) | 103.0 | 4.8 | 5.0 | 59.8 | 0.8 | 110.0 | . | . | .
CC(C)(C)NC(=O)NC(=O)COC(=O)c1ccc2c(c1)S(=O)(=O)N=C1CCCCCN12 | 147.0* | 0.8 | 3.0 | 3.8 | 0.1 | 103.0 | 102.0 | 11.0 | 99.0
